Source: ChEMBL document CHEMBL5058577, “EUbOPEN Chemogenomics Library 2 (Multiplex)” (2022)

System: Fibroblast
Assay: Multiplex assay against human fibroblast
Assay type: toxicity, cell-based
In short: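 Cells were classed with CellPathfinder machine-learning gating, first as Hoechst high-intensity objects or normal cells, then (normal cells) as healthy, pyknosed or fragmented nuclei, and finally (pyknosed cells) as mitotic or apoptotic. Staining of live cells at seeding used Hoechst33342, BioTracker Green Microtubule Cytoskeleton Dye, MitoTracker Red and Annexin V Alexa Fluor 680, with imaging on a CQ1 microscope at 37°C and 5% CO2 after compound addition. Tubulin, mitochondrial-mass and membrane-permeability phenotypes are per cents of healthy-nucleus cells.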

[1] = 12 h, 1 µM, compound concentration 1 uM, replicate 1
[2] = 12 h, 1 µM, compound concentration 1 uM, replicate 2
[3] = 12 h, 10 µM, compound concentration 10 uM, replicate 1
[4] = 12 h, 10 µM, compound concentration 10 uM, replicate 2
[5] = 24 h, 1 µM, compound concentration 1 uM, replicate 1
[6] = 24 h, 1 µM, compound concentration 1 uM, replicate 2
[7] = 24 h, 10 µM, compound concentration 10 uM, replicate 1
[8] = 24 h, 10 µM, compound concentration 10 uM, replicate 2
[9] = 48 h, 1 µM, compound concentration 1 uM, replicate 1
[10] = 48 h, 1 µM, compound concentration 1 uM, replicate 2
[11] = 48 h, 10 µM, compound concentration 10 uM, replicate 1
[12] = 48 h, 10 µM, compound concentration 10 uM, replicate 2

COc1cc2nc(N3CCN(C(=O)COc4c(OC)cccc4C(C)C)CC3)nc(N)c2cc1OC.Cl.Cl
Population Apoptotic (%) [1]: 50%
Population Fragmented Nuclei (%) [1]: 17%
Population Healthy Nuclei (%) [1]: 51%
Population Hoechst High Intensity Objects (%) [1]: 4%
Population Membrane Permeable-Phenotype (%) [1]: 3%
Population Mitochondria Different-Phenotype (%) [1]: 6%
Population Mitotic Cells (%) [1]: 50%
Population Normal (%) [1]: 95%
Population Pyknosed Nuclei (%) [1]: 30%
Population Tubulin-Different-Phenotype (%) [1]: 40%
Total Cell Count [1]: 123
Population Apoptotic (%) [2]: 36%
Population Fragmented Nuclei (%) [2]: 39%
Population Healthy Nuclei (%) [2]: 42%
Population Hoechst High Intensity Objects (%) [2]: 9%
Population Membrane Permeable-Phenotype (%) [2]: 5%
Population Mitochondria Different-Phenotype (%) [2]: 7%
Population Mitotic Cells (%) [2]: 63%
Population Normal (%) [2]: 90%
Population Pyknosed Nuclei (%) [2]: 18%
Population Tubulin-Different-Phenotype (%) [2]: 43%
Total Cell Count [2]: 182
Population Apoptotic (%) [3]: 33%
Population Fragmented Nuclei (%) [3]: 13%
Population Healthy Nuclei (%) [3]: 47%
Population Hoechst High Intensity Objects (%) [3]: 20%
Population Membrane Permeable-Phenotype (%) [3]: 0%
Population Mitochondria Different-Phenotype (%) [3]: 15%
Population Mitotic Cells (%) [3]: 66%
Population Normal (%) [3]: 79%
Population Pyknosed Nuclei (%) [3]: 38%
Population Tubulin-Different-Phenotype (%) [3]: 63%
Total Cell Count [3]: 346
Population Apoptotic (%) [4]: 29%
Population Fragmented Nuclei (%) [4]: 22%
Population Healthy Nuclei (%) [4]: 46%
Population Hoechst High Intensity Objects (%) [4]: 10%
Population Membrane Permeable-Phenotype (%) [4]: 4%
Population Mitochondria Different-Phenotype (%) [4]: 8%
Population Mitotic Cells (%) [4]: 70%
Population Normal (%) [4]: 89%
Population Pyknosed Nuclei (%) [4]: 30%
Population Tubulin-Different-Phenotype (%) [4]: 56%
Total Cell Count [4]: 283
Population Apoptotic (%) [5]: 68%
Population Fragmented Nuclei (%) [5]: 23%
Population Healthy Nuclei (%) [5]: 58%
Population Hoechst High Intensity Objects (%) [5]: 3%
Population Membrane Permeable-Phenotype (%) [5]: 1%
Population Mitochondria Different-Phenotype (%) [5]: 9%
Population Mitotic Cells (%) [5]: 31%
Population Normal (%) [5]: 96%
Population Pyknosed Nuclei (%) [5]: 17%
Population Tubulin-Different-Phenotype (%) [5]: 39%
Total Cell Count [5]: 128
Population Apoptotic (%) [6]: 57%
Population Fragmented Nuclei (%) [6]: 40%
Population Healthy Nuclei (%) [6]: 42%
Population Hoechst High Intensity Objects (%) [6]: 11%
Population Membrane Permeable-Phenotype (%) [6]: 5%
Population Mitochondria Different-Phenotype (%) [6]: 11%
Population Mitotic Cells (%) [6]: 42%
Population Normal (%) [6]: 88%
Population Tubulin-Different-Phenotype (%) [6]: 50%
Total Cell Count [6]: 180
Population Apoptotic (%) [7]: 40%
Population Fragmented Nuclei (%) [7]: 13%
Population Healthy Nuclei (%) [7]: 45%
Population Hoechst High Intensity Objects (%) [7]: 39%
Population Membrane Permeable-Phenotype (%) [7]: 0%
Population Mitochondria Different-Phenotype (%) [7]: 17%
Population Mitotic Cells (%) [7]: 60%
Population Normal (%) [7]: 60%
Population Pyknosed Nuclei (%) [7]: 41%
Population Tubulin-Different-Phenotype (%) [7]: 38%
Total Cell Count [7]: 344
Population Apoptotic (%) [8]: 33%
Population Fragmented Nuclei (%) [8]: 25%
Population Healthy Nuclei (%) [8]: 40%
Population Hoechst High Intensity Objects (%) [8]: 23%
Population Membrane Permeable-Phenotype (%) [8]: 4%
Population Mitochondria Different-Phenotype (%) [8]: 5%
Population Mitotic Cells (%) [8]: 66%
Population Normal (%) [8]: 76%
Population Pyknosed Nuclei (%) [8]: 34%
Population Tubulin-Different-Phenotype (%) [8]: 47%
Total Cell Count [8]: 273
Population Apoptotic (%) [9]: 65%
Population Fragmented Nuclei (%) [9]: 31%
Population Healthy Nuclei (%) [9]: 51%
Population Hoechst High Intensity Objects (%) [9]: 4%
Population Membrane Permeable-Phenotype (%) [9]: 0%
Population Mitochondria Different-Phenotype (%) [9]: 11%
Population Mitotic Cells (%) [9]: 35%
Population Normal (%) [9]: 96%
Population Pyknosed Nuclei (%) [9]: 16%
Population Tubulin-Different-Phenotype (%) [9]: 30%
Total Cell Count [9]: 125
Population Apoptotic (%) [10]: 42%
Population Fragmented Nuclei (%) [10]: 45%
Population Healthy Nuclei (%) [10]: 43%
Population Hoechst High Intensity Objects (%) [10]: 10%
Population Membrane Permeable-Phenotype (%) [10]: 8%
Population Mitochondria Different-Phenotype (%) [10]: 10%
Population Mitotic Cells (%) [10]: 57%
Population Normal (%) [10]: 89%
Population Pyknosed Nuclei (%) [10]: 11%
Population Tubulin-Different-Phenotype (%) [10]: 57%
Total Cell Count [10]: 193
Population Apoptotic (%) [11]: 45%
Population Fragmented Nuclei (%) [11]: 12%
Population Healthy Nuclei (%) [11]: 45%
Population Hoechst High Intensity Objects (%) [11]: 52%
Population Membrane Permeable-Phenotype (%) [11]: 2%
Population Mitochondria Different-Phenotype (%) [11]: 10%
Population Mitotic Cells (%) [11]: 54%
Population Normal (%) [11]: 47%
Population Pyknosed Nuclei (%) [11]: 42%
Population Tubulin-Different-Phenotype (%) [11]: 42%
Total Cell Count [11]: 358
Population Apoptotic (%) [12]: 30%
Population Fragmented Nuclei (%) [12]: 33%
Population Healthy Nuclei (%) [12]: 33%
Population Hoechst High Intensity Objects (%) [12]: 31%
Population Membrane Permeable-Phenotype (%) [12]: 9%
Population Mitochondria Different-Phenotype (%) [12]: 0%
Population Mitotic Cells (%) [12]: 69%
Population Normal (%) [12]: 68%
Population Pyknosed Nuclei (%) [12]: 33%
Population Tubulin-Different-Phenotype (%) [12]: 43%
Total Cell Count [12]: 311
